An excerpt weighted towards active compounds, which were near 1.9% of everything screened.
Xi reactivation = reactivates the inactive X chromosome in mouse fibroblasts | XiGFP mouse fibroblasts, % GFP-positive cells imaging, 3 d; cells co-treated with 5-aza-dC sensitizer; scaled so ellipticine positive control = 100% | activation, % at 7.58 µM | 0.055% of 360,000 active;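 active = mean normalized replicate activation at least 10% and every replicate at or above 10%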;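 also: 0% = median of on-plate neutral control wells and 100% = ellipticine 6 µM median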
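System: 68-5-11 XiGFP fibroblast line; Timing: 3 days compound exposure; Compound dosing: one concentration, pinned; Benchmarks: positive control ellipticine, 6 µM final; Buffer or medium: DMEM containing 5-aza-dC.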
ABHD5-PLIN5 inh = ABHD5-PLIN5 protein interaction inhibition; 0.78% of 360,000 active; Q00G26+Q8WTS1; AID 602281; Split G. princeps luciferase complementation, luminescence, 4 h; inhibition, % at 4 µM;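 active = inhibition above the mean inhibition across every tested compound plus 3 SD, cut at about 22% in these data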;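 also: 0% = DMSO only wells and the 100% control is not disclosed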
Rpn11 block = Rpn11 (human) deubiquitinase inhibition; human 26S proteasome, Ub4-pepOG fluorescence polarization; 20S core pre-blocked with epoxomicin; 0.59% of 360,000 active; inhibition, % at 20 µM; O00487; AID 588493;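 active = inhibition at 20 µM, scaled to each plate's controls, above about 33%, limit read from the data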
Rin1-Abl PPI inh = human Rin1-Abl interaction inhibition; 0.4% of 360,000 active; AID 588664; TR-FRET Rin1/Abl binding, biochemical; inhibition, % at 7.35 µM; P00519+Q13671; in the data active = inhibition above about 5%, passing the limit was not always enough
NadD block = inhibitors of Staphylococcus aureus NadD; inhibition, % at 20 µM; AID 602399; purified NadD enzyme, colorimetric absorbance read-out; 0.78% of 360,000 active; in the data active = inhibition above about 26%
ABHD5-PLIN5 conf = confirmation of human ABHD5-PLIN5 interaction inhibitors; shares compounds with ABHD5-PLIN5 inh; biochemical ABHD5-PLIN5 interaction, luminescence; inhibition, % at 4 µM; 67% of 2,200 active; AID 651612; in the data active = inhibition above about 23%;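 also: 0% = DMSO vehicle wells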
HNF4 split-luc = HNF4 split-luciferase signal hit, counter-screen; shares compounds with ABHD5-PLIN5 inh; 77% of 2,200 active; inhibition, % at 4 µM; HNF4 dimerization, luminescence, biochemical; AID 651674;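 active = mean inhibition across replicate wells exceeding the computed hit threshold, cut at about 13% in these data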;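 also: light from luciferase halves that rejoin when HNF4 fusion proteins dimerize; 0% = DMSO only wells and the 100% control is not given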
Numbers without * were called inactive; ! = a repeat was not active.

N#CCc1c(C#N)c(N)nc(N2CCN(Cc3ccc4c(c3)OCO4)CC2)c1C#N was read as ABHD5-PLIN5 inh 26*, Rpn11 block 28, Rin1-Abl PPI inh 3, NadD block 8, ABHD5-PLIN5 conf 2 and HNF4 split-luc 7.
For Cc1noc(C)c1S(=O)(=O)Nc1ccc2c(c1)C(=O)N([C@H](C)CO)C[C@H](C)[C@@H](CN(C)S(=O)(=O)c1c(C)noc1C)O2 the results were Xi reactivation 0.
O=C(COC(=O)CCC(=O)c1ccc(Cl)cc1)NCc1ccco1 was read as Xi reactivation 0, ABHD5-PLIN5 inh 25*, Rpn11 block -3, Rin1-Abl PPI inh -4, NadD block 3, ABHD5-PLIN5 conf 11 and HNF4 split-luc 7.
`Cc1cc(C)c2c(=O)n(CC(=O)NC3CCCC3)sc2n1` gave Xi reactivation 0, ABHD5-PLIN5 inh 27*, Rpn11 block -9, Rin1-Abl PPI inh -2, NadD block -15, ABHD5-PLIN5 conf 33* and HNF4 split-luc 107*.
For Cc1cccc(CN2C(=O)/C(=C\c3ccc(C(=O)NCCN4CCOCC4)cc3)Sc3ccccc32)c1 the results were ABHD5-PLIN5 inh 7, Rpn11 block 7, Rin1-Abl PPI inh -2 and NadD block -5.
Cc1ccccc1NC(=O)c1nc(S(C)(=O)=O)ncc1Cl was read as Xi reactivation 0, ABHD5-PLIN5 inh 38*, Rpn11 block -1, Rin1-Abl PPI inh -1, NadD block -4, ABHD5-PLIN5 conf 59* and HNF4 split-luc 85*.
Screening O=c1[nH]c(/C=C/c2cccc([N+](=O)[O-])c2)c([N+](=O)[O-])c(=O)[nH]1 returned Xi reactivation 0, ABHD5-PLIN5 inh 25*, Rpn11 block -2, Rin1-Abl PPI inh -2, NadD block -1, ABHD5-PLIN5 conf 91* and HNF4 split-luc 85*.
Screening O=C1/C(=C/c2c[nH]c3ccccc23)CCC/C1=C\c1c[nH]c2ccccc12 returned Xi reactivation 2, ABHD5-PLIN5 inh 30*, Rin1-Abl PPI inh -3, NadD block 20, ABHD5-PLIN5 conf 29* and HNF4 split-luc 58*.
`CO[C@@H]1CN(C)C(=O)c2ccc(NC(=O)c3ccccc3)cc2OC[C@@H](C)N(C(=O)CN(C)C)C[C@H]1C` gave Xi reactivation 0.
Screening Cc1noc(/C=C/c2cccnc2)c1[N+](=O)[O-] returned Xi reactivation 0, ABHD5-PLIN5 inh 37*, Rpn11 block 3, Rin1-Abl PPI inh 3, NadD block 0, ABHD5-PLIN5 conf 48* and HNF4 split-luc 33*.
CC(C)c1ccc(NC(=O)c2csnn2)cc1 was read as ABHD5-PLIN5 inh 24*, Rpn11 block -1, Rin1-Abl PPI inh 2, NadD block 8, ABHD5-PLIN5 conf 0 and HNF4 split-luc 3.
O=C(C[C@H]1CC[C@H]2[C@@H](COC[C@H](O)CN2C(=O)Nc2ccccc2)O1)NCCc1ccncc1 was read as Xi reactivation 0.
`COc1cccc(-n2c(C)c3c(OC)cccc(=O)c3c2C)c1` gave Xi reactivation 0, ABHD5-PLIN5 inh 9, Rpn11 block 14, Rin1-Abl PPI inh 1 and NadD block 14.
`CC1CN(C2=CC(=O)CCC2)CC(C)O1` (stereo unspecified) gave Xi reactivation 0, ABHD5-PLIN5 inh 31*, Rpn11 block -2, Rin1-Abl PPI inh -2, NadD block 7, ABHD5-PLIN5 conf -4 and HNF4 split-luc 13*.
`CC1(C)Cc2c(sc3nc(SCC(=O)NCc4ccco4)n(-c4ccccc4)c(=O)c23)CS1` gave ABHD5-PLIN5 inh 30*, Rpn11 block 0, Rin1-Abl PPI inh -1, NadD block 10, ABHD5-PLIN5 conf 16 and HNF4 split-luc 10.
For CN(C)c1ccc(/C=N/NC(=O)c2ccc(NC(=O)c3ccccc3)cc2)cc1 the results were Xi reactivation 0, ABHD5-PLIN5 inh 3, Rpn11 block 1, Rin1-Abl PPI inh 1 and NadD block 10.
